These results are taken from ChEMBL document CHEMBL1914453, “1,1-Diarylalkenes as anticancer agents: dual inhibitors of tubulin polymerization and phosphodiesterase 4” (Bioorg Med Chem, 2011).

In data set [1] the test system is HCT-116. In words: Cytotoxicity against human HCT116 cells assessed as reduction of [3H]thymidine incorporation after 72 hrs by scintillation counting. It is filed as functional, cell-based. A digest of the protocol: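 HCT-116 cells were seeded 24 h before compound and treated with serial dilutions in triplicate for 72 h at 37 °C. [³H]thymidine (1 µCi per well) was added for the last 6 h, and incorporation was read by scintillation counting. IC50 came from nonlinear sigmoidal regression (top 100%, bottom 0%, variable slope). Values are means of at least three independent determinations, with SEM from the individual IC50s.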
On the technique in general: Dividing cells build labelled thymidine or BrdU into new DNA.

For data set [2], the target named is Phosphodiesterase 4 (Homo sapiens, UniProt P27815+Q08499+Q07343+Q08493). The experiment in a line: Inhibition of human PDE4 expressed in U937 cells using [3H]cAMP as substrate after 30 mins. Conditions: u-937. The method in brief: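 PDE4 was purified from U937 human monocytic cells by gel filtration. Reactions ran in 50 mM Tris–HCl pH 7.5 with 5 mM MgCl₂, 1 µM cAMP and 10 nM [³H]-cAMP for 30 min at 30 °C. They were stopped by boiling, treated with snake venom (1 mg/ml) and separated on ion-exchange resin. Substrate consumption stayed below 15%. IC50 values are means of at least three determinations, with SEM.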

Data set [3] concerns PBMC. The experiment in a line: Inhibition of LPS-induced TNFalpha production in human PBMC preincubated 1 hr prior to LPS stimulation measured after 18 to 20 hrs by ELISA. The format is functional, cell-based. A digest of the protocol:
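PBMC were isolated by Ficoll-Hypaque density centrifugation and plated at 2 × 10⁵ cells in triplicate. Compounds in DMSO (0.25% final) were added 1 h before stimulation with LPS from S. abortus equi at 1 ng/ml. After 18–20 h at 37 °C in 5% CO₂, supernatant TNF-α was measured by ELISA. IC50 values are means of at least three determinations.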
Background: An ELISA detects its analyte on a solid surface through an enzyme-linked reagent.

Data set [4] is described as follows: Inhibition of tubulin polymerization at 5 uM after 60 mins by spectrophotometry.
Data set [5] has as its system Plasma. In words: Stability in human plasma assessed as formation of (E/Z)-3-(3-Ethoxy-4-methoxyphenyl)-3-(3-hydroxy-4- methoxyphenyl)acrylonitrile […] by LC-MS/MS analysis. It is filed as ADME, cell-free. The note with it: 20 min.
The nature of data set [6]: Inhibition of tubulin polymerization at 10 uM after 60 mins by spectrophotometry.

For the molecule `CC=C(c1cc(OC)cc(OC)c1)c1ccc(OC)c(OC)c1`, the half-maximal inhibitory concentration (IC50) (as a rule, the point on the concentration scale where inhibition reaches its midpoint) was 480 nM in data set [1], 1500 nM in data set [2] and 2600 nM in data set [3].

Take `C=C(c1ccc(OC)c(N)c1)c1ccc(OC)c(OCC)c1`: the IC50 in data set [1] is 38 nM; in data set [2], 680 nM; in data set [3] it was 380 nM.

As to `CCOc1cc(C(=CC#N)c2ccc(NC)cc2)ccc1OC`, the figures for the IC50 in data set [1], in data set [2] and in data set [3] were 55 nM, 41 nM and 140 nM, respectively.

As for `COc1ccc(C(=CC#N)c2ccc(OC)c(OC)c2)cc1`, the figures for the concentration for half-maximal inhibition (IC50) in data set [1], in data set [2] and in data set [3] were 24 nM, 190 nM and 350 nM, respectively.

Turning to `COc1cc(OC)cc(C(=CC#N)c2ccccc2)c1`, the figures for the IC50 in data set [1], in data set [2] and in data set [3] were 970 nM, 1900 nM and 2400 nM, respectively.

For `COc1ccc(C(=CC#N)c2cc(OC)cc(OC)c2)cc1`, the IC50 in data set [1] was 1.2 nM; in data set [2], 3800 nM; in data set [3] it was 440 nM.

As to `COc1cc(OC)cc(C(=CC#N)c2ccc(OC)c(O)c2)c1`, the concentration for half-maximal inhibition (IC50) in data set [1] stood at 2.5 nM; in data set [2] it was 2400 nM; in data set [3], 1.2 nM. Further, the inhibition (usually the share of the control response that was lost under treatment) in data set [4] is 77%.

Regarding `COc1cc(OC)cc(/C(=C\C#N)c2ccc(OC)c(OC)c2)c1`, the figures for the IC50 in data set [1], in data set [2] and in data set [3] were 11 nM, 150 nM and 93 nM, respectively.

On to `CCOc1cc(C(=CC#N)c2ccc(N(C)C)cc2)ccc1OC`, for which the IC50 in data set [1] came to 31 nM; in data set [2] it was 52 nM; in data set [3] it was 130 nM.

Consider `CC=C(c1ccc(OC)c(N)c1)c1ccc(OC)c(OCC)c1`, for which the IC50 turned out to be 110 nM in data set [1], 590 nM in data set [2] and 2800 nM in data set [3].

As to `CCOc1cc(C(=CC#N)c2ccc(OC)c(O)c2)ccc1OC`, the IC50 in data set [1] came to 15 nM; in data set [2], 91 nM; in data set [3], 44 nM.

Turning to `COc1cccc(C(=CC#N)c2ccc(OC)c(OC)c2)c1`, the 50% inhibitory concentration (IC50) in data set [1] was 310 nM; in data set [2], 160 nM; in data set [3] it was 660 nM.

Take `CCOc1cc(C(=CC#N)c2ccc(OC)c(OC(=O)CN)c2)ccc1OC.Cl`: the IC50 was found to be 19 nM in data set [1], 49 nM in data set [2] and 58 nM in data set [3]. The Stability result in data set [5] was “Unstable”.

As for `COc1ccc(C(=CC#N)c2cc(OC)c(OC)c(OC)c2)cc1OC`, the IC50 in data set [1] stood at 41 nM; in data set [2], 1800 nM; in data set [3], 540 nM.

Turning to `COc1cc(OC)cc(C(=CC(=O)O)c2ccc(OC)c(OC)c2)c1`, the IC50 in data set [1], in data set [2] and in data set [3] was > 10000 nM each time.

With `COc1cc(OC)cc(C(=CC(N)=O)c2ccc(OC)c(OC)c2)c1`, the concentration for half-maximal inhibition (IC50) in data set [1] was > 10000 nM; in data set [2], 6700 nM; in data set [3], 5500 nM.

On to `COC(=O)C=C(c1cc(OC)cc(OC)c1)c1ccc(OC)c(OC)c1`, for which the figures for the IC50 in data set [1], in data set [2] and in data set [3] were > 10000 nM, 1300 nM and 5400 nM, respectively.

Regarding `CCOc1cc(C(=CC#N)c2ccc(OC)c(-n3cccc3)c2)ccc1OC`, the IC50 in data set [1] came to 49 nM; in data set [2] it was 70 nM; in data set [3], 67 nM.

Turning to `CC=C(c1cc(OC)cc(OC)c1)c1ccc(OC)c(O)c1`, the IC50 in data set [1] was 30 nM; in data set [2], > 10000 nM; in data set [3], 150 nM.

Turning to `CCOc1cc(C(=CC#N)c2cccc(OC)c2)ccc1OC`, the 50% inhibitory concentration (IC50) came to 450 nM in data set [1], 110 nM in data set [2] and 230 nM in data set [3].

For `COc1cc(C(=CC#N)c2cc(OC)c(OC)c(OC)c2)cc(OC)c1OC`, the 50% inhibitory concentration (IC50) in data set [1] was > 10000 nM; in data set [2], 2400 nM; in data set [3], 870 nM.

Turning to `C=C(c1ccc(OC)c(O)c1)c1ccc(OC)c(OCC)c1`, the half-inhibitory concentration (IC50) turned out to be 36 nM in data set [1], 380 nM in data set [2] and 29 nM in data set [3].

As for `COc1cccc(C(=CC#N)c2cc(OC)cc(OC)c2)c1`, the IC50 stood at 15 nM in data set [1], 3400 nM in data set [2] and 290 nM in data set [3]. Besides, the results for the inhibition in data set [4] and in data set [6] were 67% and 88%, respectively.

Turning to `COc1cc(OC)cc(C(=CC#N)c2ccc(OC)c(OC)c2)c1`, the IC50 in data set [1] was found to be 18 nM; in data set [2], 350 nM; in data set [3], 270 nM. For the same molecule, the figures for the inhibition in data set [4] and in data set [6] were 65% and 84%, respectively.

Take `CCC=C(c1cc(OC)cc(OC)c1)c1ccc(OC)c(OC)c1`: the IC50 in data set [1] was > 10000 nM; in data set [2] it was 2000 nM; in data set [3] it was > 10000 nM.

`COc1cc(OC)cc(C(=CC#N)c2ccc(OC)c(NC(C)=O)c2)c1`: the results for the IC50 in data set [1], in data set [2] and in data set [3] were 92 nM, > 10000 nM and 66 nM, respectively. In addition, the inhibition is 46% in data set [4] and 74% in data set [6].

Regarding `CCOc1cc(C(=CC#N)c2ccc(OC)c(OC(=O)N(C)C)c2)ccc1OC`, the half-inhibitory concentration (IC50) in data set [1] is > 10000 nM; in data set [2] it was 120 nM; in data set [3], 240 nM.

Regarding `CCOc1cc(C(=CC#N)c2ccc(OC)c(OC(=O)[C@H](C)N)c2)ccc1OC.Cl`, the IC50 in data set [1] is 17 nM; in data set [2], 69 nM; in data set [3] it was 57 nM. In data set [5], the Stability entry was “Unstable”.

Turning to `COc1cc(OC)cc(C(=CC(C)=O)c2ccc(OC)c(OC)c2)c1`, the values for the IC50 in data set [1], in data set [2] and in data set [3] were > 10000 nM, 140 nM and 750 nM, respectively.

For the molecule `CCOc1cc(C(=CC#N)c2ccc(OC)c(F)c2)ccc1OC`, the IC50 was found to be 130 nM in data set [1], 70 nM in data set [2] and 31 nM in data set [3].

With `CCOc1cc(C(=C(F)F)c2ccc(OC)c(O)c2)ccc1OC`, the IC50 in data set [1] was 74 nM; in data set [2], 360 nM; in data set [3], 54 nM.

In the case of `COc1cc(OC)cc(C(=Cc2ccccc2)c2ccc(OC)c(O)c2)c1`, the half-maximal inhibitory concentration (IC50) in data set [1], in data set [2] and in data set [3] was > 10000 nM throughout.

For `COc1ccc(C(=CC#N)c2cc(OC)c(OC)c(OC)c2)cc1N`, the figures for the IC50 in data set [1], in data set [2] and in data set [3] were 1.8 nM, > 10000 nM and 200 nM, respectively.

In the case of `COc1ccc(/C=C\c2cc(OC)c(OC)c(OC)c2)cc1O` [COMBRETASTATIN A4], the IC50 in data set [1] was 0.74 nM; in data set [2] it was > 10000 nM; in data set [3] it was 11 nM. Moreover, in data set [4], the inhibition worked out at 88%.

Regarding `COc1cc(OC)cc(C(=CC#N)c2ccc(OC)c(N)c2)c1`, the IC50 in data set [1] amounted to 1.4 nM; in data set [2], 9800 nM; in data set [3], 11 nM. The molecule further had an inhibition in data set [4] of 76%.

As to `CCOc1cc(C(=CC#N)c2ccc(OC)c(C)c2)ccc1OC`, the figures for the IC50 in data set [1], in data set [2] and in data set [3] were 87 nM, 82 nM and 100 nM, respectively.

As to `CCOc1cc(C(=CC#N)c2ccc(OC)c(OC)c2)ccc1OC`, the concentration for half-maximal inhibition (IC50) came to 200 nM in data set [1], 83 nM in data set [2] and 180 nM in data set [3].

As to `C=C(c1cc(OC)cc(OC)c1)c1ccc(OC)c(OC)c1`, the 50% inhibitory concentration (IC50) was > 10000 nM in data set [1], 2200 nM in data set [2] and 4800 nM in data set [3].

Take `COC=C(c1cc(OC)cc(OC)c1)c1ccc(OC)c(OC)c1`: the results for the half-maximal inhibitory concentration (IC50) in data set [1], in data set [2] and in data set [3] were > 10000 nM, 3600 nM and 6300 nM, respectively.

As for `COc1ccc(C(=CC#N)c2ccc(OC)c(OC)c2)cc1OC`, the concentration for half-maximal inhibition (IC50) in data set [1] came to 140 nM; in data set [2] it was 310 nM; in data set [3] it was 600 nM.

On to `C=C(c1cc(OC)cc(OC)c1)c1ccc(OC)c(N)c1`, for which the results for the half-maximal inhibitory concentration (IC50) in data set [1], in data set [2] and in data set [3] were 13 nM, > 10000 nM and 330 nM, respectively.

On to `C#CC=C(c1cc(OC)cc(OC)c1)c1ccc(OC)c(OC)c1`, for which the 50% inhibitory concentration (IC50) in data set [1] is > 10000 nM; in data set [2], 3500 nM; in data set [3] it was 7200 nM.

Turning to `COc1cc(OC)cc(/C(=C/C#N)c2ccc(OC)c(OC)c2)c1`, the figures for the half-maximal inhibitory concentration (IC50) in data set [1], in data set [2] and in data set [3] were 110 nM, 730 nM and 650 nM, respectively.

For `CCOc1cc(C(=CC#N)c2ccc(OC)c(OCC)c2)ccc1OC`, the half-maximal inhibitory concentration (IC50) in data set [1] came to 440 nM; in data set [2], 70 nM; in data set [3] it was 48 nM.

With `COc1cc(OC)cc(C(=CCCN(C)C)c2ccc(OC)c(OC)c2)c1`, the half-inhibitory concentration (IC50) in data set [1], in data set [2] and in data set [3] was > 10000 nM throughout.

Consider `CCOc1cc(C(=CC#N)c2ccc(S(C)(=O)=O)cc2)ccc1OC`, for which the values for the 50% inhibitory concentration (IC50) in data set [1], in data set [2] and in data set [3] were > 10000 nM, 200 nM and 130 nM, respectively.

`C=C(c1cc(OC)cc(OC)c1)c1ccc(OC)c(O)c1`: the IC50 in data set [1] was 21 nM; in data set [2], > 10000 nM; in data set [3], 3000 nM.
